Laboratory results reported in ChEMBL document CHEMBL4765491, “Discovery of Potent and Selective Methylenephosphonic Acid CD73 Inhibitors” (J Med Chem, 2021).

Tests used:
5'-nucleotidase [1] = biological target: 5'-nucleotidase (Homo sapiens, UniProt P21589); assay: Inhibition of human CD73 expressed in CHO cells incubated for 60 mins before addition of AMP and further incubated for 60 mins by colorimetric assay; assay type: cell-based
How it was run: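 Thawed stable CD73-CHO cells in HEPES pH 7.4 saline buffer with 0.1% glucose, 1500 cells/well. Preincubated 60 min at 37 °C with 16-point 1:3 compound dilutions (final 100–0 or 0.1–0 μM; 10 or 2% DMSO). 25 μM AMP then added, 60 min at 37 °C/5% CO2. Supernatant phosphate measured with PiColorLock Gold. Activity normalized to DMSO and no-cell wells. IC50 from a four-parameter fit.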

5'-nucleotidase [2] = biological target: T1, 5'-nucleotidase (Mus musculus, UniProt Q61503); assay: Inhibition of soluble mouse CD73 incubated for 60 mins before addition of AMP and further incubated for 60 mins by colorimetric assay
T1 sequence (Q61503 whole entry): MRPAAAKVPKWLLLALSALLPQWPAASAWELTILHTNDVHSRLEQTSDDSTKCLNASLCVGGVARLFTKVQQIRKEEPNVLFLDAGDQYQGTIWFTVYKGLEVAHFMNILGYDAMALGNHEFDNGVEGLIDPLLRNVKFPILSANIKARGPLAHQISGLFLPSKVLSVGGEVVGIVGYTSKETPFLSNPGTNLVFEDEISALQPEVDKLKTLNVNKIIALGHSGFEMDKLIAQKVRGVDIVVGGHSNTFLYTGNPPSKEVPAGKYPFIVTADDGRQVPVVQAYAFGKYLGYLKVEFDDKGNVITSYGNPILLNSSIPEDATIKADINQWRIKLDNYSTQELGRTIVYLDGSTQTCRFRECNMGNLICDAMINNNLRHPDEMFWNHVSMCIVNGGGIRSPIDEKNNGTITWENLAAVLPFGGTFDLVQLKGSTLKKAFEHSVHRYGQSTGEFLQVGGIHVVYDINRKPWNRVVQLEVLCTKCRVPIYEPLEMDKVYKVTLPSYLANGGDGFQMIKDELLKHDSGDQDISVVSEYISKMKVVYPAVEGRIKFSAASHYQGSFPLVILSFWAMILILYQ

Adenosine receptor A2a = Adenosine receptor A2a (Homo sapiens, UniProt P29274); assay: Inhibition of A2AR (unknown origin) expressed in CHO cells assessed as reduction in NECA-stimulated cellular cAMP levels incubated for 90 mins by FRET assay; assay type: functional, cell-based
How it was run: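 Tetracycline-induced CHO cells stably expressing ADORA2A, 2000 cells/well, preincubated with 20-point 1:2 compound dilutions (final 10–0 μM). Stimulated with 30 nM NECA, 30 min at 37 °C. Quenched with ULight-anti-cAMP in lysis buffer, then Eu-cAMP tracer added, 60 min at 37 °C. Inhibition read as change in cellular cAMP.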

[3] = biological target: T2, Ectonucleoside triphosphate diphosphohydrolase 8 (Homo sapiens, UniProt Q5MY95); assay: Inhibition of human NTPDase-8 expressed in CHO-K1 cells in presence of DNA/LTX mixture; assay type: cell-based
T2 sequence (Q5MY95 whole entry): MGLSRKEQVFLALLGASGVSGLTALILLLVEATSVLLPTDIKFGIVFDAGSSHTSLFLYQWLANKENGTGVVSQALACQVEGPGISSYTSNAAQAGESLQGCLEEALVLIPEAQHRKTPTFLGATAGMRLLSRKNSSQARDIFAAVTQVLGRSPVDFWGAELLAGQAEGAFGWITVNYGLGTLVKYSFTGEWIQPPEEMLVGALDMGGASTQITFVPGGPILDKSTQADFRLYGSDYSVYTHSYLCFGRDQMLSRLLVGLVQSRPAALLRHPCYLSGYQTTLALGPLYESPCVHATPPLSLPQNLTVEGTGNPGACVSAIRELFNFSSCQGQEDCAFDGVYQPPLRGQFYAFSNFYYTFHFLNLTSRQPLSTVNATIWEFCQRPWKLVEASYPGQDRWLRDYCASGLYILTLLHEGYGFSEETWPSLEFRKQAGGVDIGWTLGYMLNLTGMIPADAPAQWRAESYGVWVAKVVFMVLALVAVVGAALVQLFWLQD
How it was run: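 CHO-K1 cells transfected overnight (Lipofectamine LTX) with NTPDase2, 3 or 8 plasmid, then harvested into HEPES pH 7.4 buffer. 10,000 cells/well, 2% DMSO, 16-point 1:3 compound dilutions (final 10–0 μM), 1 h preincubation at 37 °C. ATP added at 25 (NTPDase2), 15 (NTPDase3) or 30 μM (NTPDase8), 50 min at 37 °C. Phosphate read with PiColorLock Gold at 620 nm.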

[4] = Stability in human hepatocytes; assay type: ADME, cell-based, Hepatocyte

Chain of Adenosine receptor A2a (P29274 whole entry): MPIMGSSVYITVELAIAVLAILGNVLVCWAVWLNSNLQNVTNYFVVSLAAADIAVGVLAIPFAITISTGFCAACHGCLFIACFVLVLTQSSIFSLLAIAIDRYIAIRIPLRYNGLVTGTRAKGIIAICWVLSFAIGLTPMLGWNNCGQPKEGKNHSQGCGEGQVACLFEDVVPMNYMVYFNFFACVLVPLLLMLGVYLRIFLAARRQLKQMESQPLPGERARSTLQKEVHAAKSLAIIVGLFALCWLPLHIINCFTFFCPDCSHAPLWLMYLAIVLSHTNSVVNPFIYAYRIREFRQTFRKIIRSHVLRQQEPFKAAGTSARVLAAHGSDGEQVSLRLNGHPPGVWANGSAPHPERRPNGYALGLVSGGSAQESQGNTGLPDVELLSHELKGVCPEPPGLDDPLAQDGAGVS
Chain of 5'-nucleotidase (Homo sapiens, UniProt P21589) (P21589 whole entry): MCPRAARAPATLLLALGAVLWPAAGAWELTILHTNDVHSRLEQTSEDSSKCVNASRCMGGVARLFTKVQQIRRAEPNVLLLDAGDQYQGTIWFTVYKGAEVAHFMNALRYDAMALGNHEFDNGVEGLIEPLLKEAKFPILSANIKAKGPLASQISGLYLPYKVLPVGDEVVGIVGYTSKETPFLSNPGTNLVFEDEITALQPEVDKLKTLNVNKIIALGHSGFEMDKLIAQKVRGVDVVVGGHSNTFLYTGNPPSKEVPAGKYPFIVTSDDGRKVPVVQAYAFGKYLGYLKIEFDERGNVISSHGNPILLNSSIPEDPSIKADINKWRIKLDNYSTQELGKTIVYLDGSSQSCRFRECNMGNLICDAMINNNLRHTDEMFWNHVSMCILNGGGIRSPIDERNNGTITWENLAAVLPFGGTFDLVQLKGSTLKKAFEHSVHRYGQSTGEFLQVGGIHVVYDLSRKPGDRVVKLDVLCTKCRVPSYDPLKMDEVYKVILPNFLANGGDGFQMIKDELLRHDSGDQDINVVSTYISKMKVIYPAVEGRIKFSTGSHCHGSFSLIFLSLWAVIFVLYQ

Compound `O=P(O)(O)COC[C@H]1O[C@@H](n2ncc3c(NC4CCCC4)nc(Cl)nc32)[C@H](O)[C@@H]1O` has an IC50 (5'-nucleotidase [1]) of 2.6 nM, an IC50 (5'-nucleotidase [2]) of 3 nM and an IC50 (Adenosine receptor A2a) of over 10000 nM. The IC50 [3] was over 10000 nM and the Stabilty [4] was “Stable”.
